Reference: ChEMBL document CHEMBL3227986, “Design of species- or isozyme-specific enzyme inhibitors. 1. Effect of thymidine substituents on affinity for the thymidine site of hamster cytoplasmic thymidine kinase” (J Med Chem, 1979)

Assays:
[1] = molecular target: T1, Thymidine kinase, cytosolic (Cricetulus griseus) (UniProt P09768); assay: Inhibition of thymidine kinase in BHK21 (C13) cells using thymidine as substrate assessed as formation of TMP at 2 mM; format: cell-based; settings: Mesocricetus auratus
T1 sequence (whole entry): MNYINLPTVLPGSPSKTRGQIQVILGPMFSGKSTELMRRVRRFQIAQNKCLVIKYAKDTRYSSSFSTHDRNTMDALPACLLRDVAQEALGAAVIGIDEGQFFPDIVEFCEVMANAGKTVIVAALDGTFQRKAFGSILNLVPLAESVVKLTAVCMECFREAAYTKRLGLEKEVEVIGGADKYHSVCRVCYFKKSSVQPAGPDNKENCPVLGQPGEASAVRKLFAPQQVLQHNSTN
In short: (§1)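 BHK21(C13) 100000g supernatant in Tris-HCl 0.05 M pH 8.0, ATP 5 mM, MgCl2 2.5 mM, [14C]thymidine 3.6 μM, 10 min at 37 °C. Reaction stopped by boiling; [14C]TMP bound to DEAE-cellulose disks and counted by liquid scintillation, corrected for unincubated blanks.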

[2] = molecular target: T1, Thymidine kinase, cytosolic (Cricetulus griseus); assay: Inhibition of thymidine kinase in BHK21 (C13) cells using thymidine as substrate assessed as formation of TMP at 4 mM; format: cell-based; settings: Mesocricetus auratus; in short: as §1
[3] = molecular target: T1, Thymidine kinase, cytosolic (Cricetulus griseus); assay: Activity at thymidine kinase in BHK21 (C13) cells at 350 uM after 30 mins relative to thymidine; format: cell-based; settings: Mesocricetus auratus
In short: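 Radiolabeled thymidine or 2'-deoxyuridine derivatives tested as substrates: 40 μL BHK21(C13) 100000g supernatant, Tris-HCl 0.05 M pH 8.0, ATP 5 mM, MgCl2 2.5 mM, no thymidine, 30 min at 37 °C. Products separated by paper electrophoresis in 0.05 M triethylammonium bicarbonate pH 7.6; radioactivity counted in the TMP region.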

[4] = molecular target: T2, Thymidine kinase 2, mitochondrial (Homo sapiens, UniProt O00142); assay: Inhibition of human mitochondrial thymidine kinase
T2 sequence (O00142 whole entry): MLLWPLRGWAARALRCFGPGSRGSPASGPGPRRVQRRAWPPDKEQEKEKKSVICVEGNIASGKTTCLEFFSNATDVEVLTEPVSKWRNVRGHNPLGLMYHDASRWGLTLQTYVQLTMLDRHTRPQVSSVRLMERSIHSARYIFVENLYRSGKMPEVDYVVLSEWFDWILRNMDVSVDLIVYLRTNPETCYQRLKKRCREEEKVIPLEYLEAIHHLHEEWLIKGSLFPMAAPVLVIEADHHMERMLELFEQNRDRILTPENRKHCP

[5] = molecular target: T3, Thymidine kinase, cytosolic (Homo sapiens, UniProt P04183); assay: Inhibition of human cytoplasmic thymidine kinase
T3 sequence (P04183 whole entry): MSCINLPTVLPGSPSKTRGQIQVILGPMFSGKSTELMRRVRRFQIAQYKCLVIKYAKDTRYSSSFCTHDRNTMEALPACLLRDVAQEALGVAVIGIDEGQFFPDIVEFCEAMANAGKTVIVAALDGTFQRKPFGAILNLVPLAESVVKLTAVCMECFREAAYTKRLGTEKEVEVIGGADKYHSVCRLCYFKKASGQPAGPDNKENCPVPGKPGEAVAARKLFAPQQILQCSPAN

inhibition [1] [%] | inhibition [2] [%] | Activity [3] [%] | Ki [4] [µM] | Ki [5] [µM] | SMILES
8 | 13 | < 0.25 |  |  | CC(=O)Nc1cn([C@H]2C[C@H](O)[C@@H](CO)O2)c(=O)[nH]c1=O
 |  |  | 20 | 20 | CCCc1cn([C@H]2C[C@H](O)[C@@H](CO)O2)c(=O)[nH]c1=O
